DENV2 CPE = protects cells from dengue virus 2 cytopathic effect. DENV2-infected cells, cytopathic effect rescue, plate reader. CPE inhibition, % at 9.99 µM. 350,000 compounds, 1.7% hits; in the data active means CPE inhibition above about 20%, passing the limit was not always enough; inconclusive means no clear call, values can overlap the other calls; tested in BHK-21 cells;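 further: 0% = median of neutral control wells and 100% = median of positive control wells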
S100A4 MyoIIA = blocks human S100A4 binding to myosin IIA peptide; P26447; S100A4/TAMRA-MyoIIA peptide fluorescence polarization; inhibition, % at 10.7 µM; 360,000 compounds, 0.14% hits; AID 652163;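 active means mean inhibition of at least 70% across replicates, with every replicate also reaching that level; inconclusive means mean inhibition reaches 70% but some replicates fall short; inactive means mean inhibition below 70%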
Target sequence (P26447 whole entry, looked up): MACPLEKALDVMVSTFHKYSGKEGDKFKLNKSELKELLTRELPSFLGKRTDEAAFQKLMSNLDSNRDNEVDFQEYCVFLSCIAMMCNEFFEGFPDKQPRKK
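Compound dosing: one dose per compound; test system: human S100A4 monomer with TAMRA-labelled myosin IIA peptide; probe or stimulus: TAMRA-labelled myosin IIA heavy-chain peptide probe, 5 nM; medium: HEPES buffer with Ca2+, pH 7.2; schedule: 5 min incubation before reading; benchmarks: neutral control DMSO, positive control TFP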
SIRT5 inh = blocks human SIRT5 desuccinylation of peptide; Q9NXA8; Purified SirT5, succinyl-peptide AMC, trypsin-coupled fluorescence; inhibition, % at 15 µM; 330,000 compounds, 1.1% hits; AID 652115; in the data active means inhibition above about 15%; inconclusive means no clear call, values can overlap the other calls
Target sequence (Q9NXA8 whole entry, looked up): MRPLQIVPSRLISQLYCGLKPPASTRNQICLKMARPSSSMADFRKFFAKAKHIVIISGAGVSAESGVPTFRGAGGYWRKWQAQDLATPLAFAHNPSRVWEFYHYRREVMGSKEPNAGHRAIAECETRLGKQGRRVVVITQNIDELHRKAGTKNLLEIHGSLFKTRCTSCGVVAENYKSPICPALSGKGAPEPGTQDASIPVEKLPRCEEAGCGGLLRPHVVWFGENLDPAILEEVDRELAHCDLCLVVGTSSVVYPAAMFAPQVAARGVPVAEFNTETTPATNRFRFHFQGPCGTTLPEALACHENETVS
CAL PDZ FP-1 = inhibitors of human CAL PDZ peptide binding. 330,000 compounds, 0.02% hits. AID 504414. purified CAL PDZ, TMR-peptide fluorescence polarization, 1 h. Q9HD26. inhibition, % at 20 µM;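 active means highest replicate inhibition of at least 40%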;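 further: plate controls were DMSO neutral control wells for no effect and unlabeled competitor peptide control wells for full effect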
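System: tagged CAL PDZ domain. Schedule: 1 h room-temperature incubation prior to read. Signal: fluorescence polarization (mP). Measure: percent inhibition from loss of millipolarization.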
ERAP1 HTS inh = ERAP1 (human) enzyme inhibition; Q9NZ08; recombinant ERAP1, Leu-AMC fluorescence, 60 min; inhibition, % at 10.7 µM; 340,000 compounds, 0.15% hits; AID 652197;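 active means mean replicate inhibition of at least 30%, or all replicates individually reaching that 30% level; inactive means mean below 30% and not every replicate reaching it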;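 further: 0% = neutral control wells and 100% = L-leucinethiol positive control wells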
CAL PDZ FP-2 = CAL PDZ (human) peptide binding inhibition | Q9HD26 | purified CAL PDZ, TMR-peptide fluorescence polarization, 1 h | inhibition, % at 24.9 µM | 300,000 compounds, 0.92% hits | AID 602252;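 active means mean inhibition of at least 30% with at least half of replicates also reaching 30%; inconclusive means no clear call, values can overlap the other calls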;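 further: 0% = DMSO neutral control and 100% = excess unlabeled competitor peptide PRC23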
* marks the source's active call; other numbers are inactive results; ? = inconclusive; / = not tested or not shown; + = active, no number. Hits are enriched below; roughly 2.9% of the tested compounds scored in any of these assays.

SMILES	DENV2 CPE	S100A4 MyoIIA	SIRT5 inh	CAL PDZ FP-1	ERAP1 HTS inh	CAL PDZ FP-2
CN(C)CCCNC(=O)C[C@@H]1CC[C@H]2[C@@H](COC[C@@H](O)CN2Cc2ccc(Cl)c(Cl)c2)O1	-1	137*	4	/	15	/
O=C(C[C@@H]1CC[C@@H]2[C@H](COC[C@@H](O)CN2C(=O)Nc2ccc(Cl)c(Cl)c2)O1)NCc1ccc(Cl)c(Cl)c1	-20	-1	4	/	-1	/
COCCNC(=O)C1CCC(CNS(=O)(=O)c2ccc(F)cc2)CC1 (centres undefined)	34*	-1	-4	-1	-1	2
COc1ccc(CCNC(=O)Cn2ccc3c(OC)cccc3c2=O)cc1OC	-4	-1	21*	-1	/	-3
O=C(CCc1ccccc1F)N1CCN(c2ccc(C(F)(F)F)cn2)CC1	0	13	-1	-1	-6	45*
C[C@H](CO)N1C[C@H](C)[C@@H](CN(C)C(=O)C2CCOCC2)Oc2ncc(-c3ccccc3)cc2C1=O	4	3	21*	/	0	/
O=C(COC(=O)c1ccc([N+](=O)[O-])s1)Nc1cccc(S(=O)(=O)NC2=NCCCCC2)c1	0	-1	26*	1	-3	0
CCCNC(=O)[C@H]1[C@H](CO)[C@H]2Cn3c(ccc(C4=CCCCC4)c3=O)[C@@H]1N2	4	31	-10	/	0	/
O=C(NCc1nnc(SCC(=O)N2CCCC2)o1)c1c(F)cccc1Cl	/	/	/	-3	/	-4
C[C@H]1CN([C@@H](C)CO)C(=O)c2cc(NS(=O)(=O)c3cn(C)cn3)ccc2O[C@@H]1CN(C)Cc1ccncc1	8	-14	10	/	-2	/
C=CCNc1oc(-c2ccco2)nc1S(=O)(=O)c1ccccc1	-1	-9	3	-1	-4	/
COc1cccc(NC(=O)Nc2ccc3c(c2)C(=O)N(C)C[C@H](OC)[C@@H](C)CN(C)[C@@H](C)CO3)c1	-3	2	2	/	9	/
COc1ccc2c3c([nH]c2c1)[C@@H](CO)N(Cc1cc(F)ccc1F)CC31CCN(C(C)=O)CC1	2	/	/	/	/	/
CNC[C@H]1Oc2ccc(NC(=O)Nc3ccc(OC)cc3)cc2CC(=O)N([C@H](C)CO)C[C@@H]1C	-7	10	3	/	-2	/
COc1ccc(S(=O)(=O)N(C)C[C@H]2OCCCC[C@@H](C)Oc3ccc(NS(=O)(=O)c4ccc(F)cc4)cc3C(=O)N([C@H](C)CO)C[C@H]2C)cc1	2	-67	20*	/	0	/
C=CCn1nnnc1SCC(=O)Nc1ccc(C(=O)OC)cc1	-5	-3	-1	0	-2	/
CCCNC(=O)N1C[C@H](C)[C@@H](OC)CN(C)C(=O)c2cc(NC(=O)CCC)ccc2OC[C@@H]1C	-5	-10	8	/	0	/
COc1ccc(NC(=O)Nc2ccc3c(c2)C(=O)N([C@@H](C)CO)C[C@@H](C)[C@H](CN(C)C(=O)Nc2ccccc2)OCCCC[C@H](C)O3)cc1	-3	1	8	/	4	/
C[C@@H]1CN([C@H](C)CO)C(=O)c2cccc(NC(=O)c3nc4ccccc4s3)c2O[C@H]1CN(C)Cc1ccc(C(=O)Nc2ccccc2N)cc1	-10	-4	12	/	-3	/
C[C@H](CO)N1C[C@H](C)[C@H](CN(C)C)Oc2cc(-c3cccc(C(=O)N(C)C)c3)ccc2S1(=O)=O	3	-2	-5	/	0	/
CC(C)CCNC1c2ccccc2C(=O)N1Cc1ccccc1 (centres undefined)	-5	-4	-3	/	-4	88*
O=C(COC(=O)c1ccc2c(c1)OCO2)NCc1ccc(Cl)cc1	/	/	/	/	/	61*
C[C@@H]1CN([C@@H](C)CO)C(=O)c2cc(NC(=O)C3CC3)ccc2O[C@H]1CN(C)C(=O)Nc1ccc(F)cc1	-1	-69	-1	/	2	/
CCOC(=O)C(=CNc1ccc(Cl)cn1)C(=O)OCC	67*	23	/	0	-2	0
C[C@H](CO)N1C[C@H](C)[C@H](CN(C)C(=O)CN(C)C)Oc2ncc(-c3ccc(C#N)cc3)cc2C1=O	3	1	-1	/	-3	/
SMILES	DENV2 CPE	S100A4 MyoIIA	SIRT5 inh	CAL PDZ FP-1	ERAP1 HTS inh	CAL PDZ FP-2
COC(=O)[C@@]1(Cc2ccccc2CN=[N+]=[N-])COC(c2ccc(OCCCO)cc2)=N1	27*	1	-1	/	-2	/
C[C@@H]1CCCCO[C@H](CN(C)S(=O)(=O)c2cccs2)[C@H](C)CN([C@H](C)CO)C(=O)c2cc(NC(=O)Nc3ccccc3)ccc2O1	?	0	5	/	2	/
CN(C)N=Nc1ccc(S(N)(=O)=O)cc1	7	-8	-1	0	-5	1
CC1CN(C(=S)Nc2ccccc2)N(c2ccccc2)C1 (centres undefined)	1	-5	-2	-1	-3	67*
CC(C)(C)NC(=O)C1CC1(c1ccccc1)c1ccccc1 (centres undefined)	15	-4	-1	/	-1	46*
CCOc1ccc(S(=O)(=O)N2CCNC(=O)C2)cc1	-6	1	-2	0	1	15
CCC1CN(C(=O)N2CCC(C(=O)Nc3ccccc3F)CC2)c2ccccc2O1 (centres undefined)	-4	-4	19*	-1	-1	-3
C[C@H]1CN([C@@H](C)CO)C(=O)c2c(c3ccccc3n2C)-c2ccccc2CO[C@@H]1CN(C)Cc1cccc(O)c1	5	16	10	/	1	/
Cc1ccc(C(=O)COC(=O)C2CC3CCCC(C2)C3=O)cc1[N+](=O)[O-] (centres undefined)	13	140*	2	0	1	1
O=C1N2CCCCC1(c1ccccc1)CCCC2	40*	1	-4	/	3	/
O=C(N[C@@H]1CC[C@@H](CCn2cc(C3(O)CCCC3)nn2)O[C@H]1CO)C1CCCC1	21*	1	2	/	1	/
O=C(C[C@H]1C=C[C@H](NC(=O)Cc2cccnc2)[C@@H](CO)O1)Nc1ccc(-c2ccccc2)cc1	4	4	-5	/	1	/
COCC(=O)Nc1ccc2c(c1)[C@@H]1C[C@H](CC(=O)NCc3ccccc3)O[C@@H](CO)[C@@H]1O2	-2	-1	-2	/	2	/
CO[C@@H]1CN(C)C(=O)c2cc(NC(=O)c3ccc4c(c3)OCO4)ccc2OC[C@H](C)N(CC2CC2)C[C@@H]1C	2	3	-3	/	8	/
O=C(c1cnccn1)N1CC(=O)N2[C@H](CO)[C@@H](c3ccc(/C=C/c4ccccc4)cc3)[C@@H]2C1	7	7	0	/	3	/
Cc1ccc(Cn2cc(CN3CC(N(C)C)CS3(=O)=O)nn2)cc1 (centres undefined)	23*	0	-1	/	-2	/
COc1cc(C=NNc2ccc(S(=O)(=O)Nc3ccccc3C(=O)O)cc2[N+](=O)[O-])ccc1O	3	1	22*	1	-72	/
